The text below walks through data of paper PMC4681656 (Organic & biomolecular chemistry, 2016).

Structures are written as SMILES. Entries after “also recorded” stand apart in the source; their conditions may differ. A value given as a limit tells only on which side of the number the result lay.

For one experiment, the target named is hERG potassium channel (Homo sapiens, UniProt Q12809). In words: [3H]-dofetilide binding assay with hERG-HEK293 cell membranes. Background: Block of hERG is tested as a sign of cardiac risk.
The subject of experiment [1] is Par-4 secretion from mouse fibroblasts. The format is cell-based. Conditions: for fold induction at 0.5 µM: Mus musculus, Fibroblast, 24 h, read-out: Ratio of Par-4 Secretion by Arylquin Relative to Vehicle. The gist of the method: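 Cells exposed to test compound for 24 h. Conditioned medium and lysates were analysed by quantitative Western blot for Par-4 and Col1A1, with Col1A1 used to normalise secreted Par-4. Experiments were run in triplicate; data are mean ± standard deviation of at least three experiments, with Student t test.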

In experiment [2] the target is vimentin rod domain (residues 99-411) (Homo sapiens, UniProt P08670). In words: Vimentin-arylquin binding assay by intrinsic arylquin fluorescence. Conditions: fluorescence titration.
Sequence of vimentin rod domain (residues 99-411) (P08670 99-411): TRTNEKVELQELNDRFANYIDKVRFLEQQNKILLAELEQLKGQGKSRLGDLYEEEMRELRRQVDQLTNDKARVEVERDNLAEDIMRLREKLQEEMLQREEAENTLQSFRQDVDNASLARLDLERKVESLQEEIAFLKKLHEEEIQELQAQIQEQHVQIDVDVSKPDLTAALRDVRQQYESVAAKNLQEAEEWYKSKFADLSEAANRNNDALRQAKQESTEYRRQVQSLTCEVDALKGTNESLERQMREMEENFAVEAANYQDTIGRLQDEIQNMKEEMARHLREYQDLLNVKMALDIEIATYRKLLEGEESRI

Sequence of hERG potassium channel (Q12809 whole entry): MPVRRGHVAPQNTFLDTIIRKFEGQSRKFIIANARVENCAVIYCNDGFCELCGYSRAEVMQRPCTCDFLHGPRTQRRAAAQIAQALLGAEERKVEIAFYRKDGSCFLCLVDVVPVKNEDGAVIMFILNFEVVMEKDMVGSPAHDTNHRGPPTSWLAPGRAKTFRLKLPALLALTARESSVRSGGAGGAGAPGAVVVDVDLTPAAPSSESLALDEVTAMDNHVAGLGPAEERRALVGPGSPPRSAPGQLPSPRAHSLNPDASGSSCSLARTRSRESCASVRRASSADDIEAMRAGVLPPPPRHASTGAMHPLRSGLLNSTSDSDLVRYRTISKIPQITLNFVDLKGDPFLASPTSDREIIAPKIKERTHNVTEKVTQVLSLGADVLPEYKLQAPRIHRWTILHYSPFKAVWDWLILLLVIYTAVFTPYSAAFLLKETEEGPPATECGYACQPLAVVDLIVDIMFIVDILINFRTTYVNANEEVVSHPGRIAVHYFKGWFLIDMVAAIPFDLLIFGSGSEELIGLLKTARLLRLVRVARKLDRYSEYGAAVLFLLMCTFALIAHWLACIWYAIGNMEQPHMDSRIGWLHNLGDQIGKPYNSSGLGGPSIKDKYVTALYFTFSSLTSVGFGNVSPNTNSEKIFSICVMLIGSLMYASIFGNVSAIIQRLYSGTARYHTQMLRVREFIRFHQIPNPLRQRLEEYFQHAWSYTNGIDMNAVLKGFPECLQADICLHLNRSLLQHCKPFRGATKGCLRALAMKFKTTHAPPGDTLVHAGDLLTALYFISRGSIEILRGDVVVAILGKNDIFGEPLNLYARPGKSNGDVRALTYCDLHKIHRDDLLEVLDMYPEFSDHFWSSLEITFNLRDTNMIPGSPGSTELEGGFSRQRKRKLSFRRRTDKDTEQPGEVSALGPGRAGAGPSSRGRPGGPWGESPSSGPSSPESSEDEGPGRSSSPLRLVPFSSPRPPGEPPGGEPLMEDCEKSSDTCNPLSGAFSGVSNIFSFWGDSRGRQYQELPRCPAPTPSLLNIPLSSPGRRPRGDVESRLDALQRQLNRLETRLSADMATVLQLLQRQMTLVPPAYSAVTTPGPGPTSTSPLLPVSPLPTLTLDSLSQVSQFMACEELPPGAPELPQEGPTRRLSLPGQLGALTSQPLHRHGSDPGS

For the molecule `CN(C)c1ccc2cc(-c3ccccc3F)c(N3CCOCC3)nc2c1` [compound 10, 3-(2-Fluorophenyl)-N,N-dimethyl-2-morpholinoquinolin-7-amine], the IC50 – broadly, the concentration needed to halve the response being measured – at hERG potassium channel was determined as 23.3 ± 3.05 µM. The fold induction at 0.5 µM in experiment [1] was 1.8.
For `CN(C)c1ccc2cc(-c3cccc(F)c3)c(N)nc2c1` [1d, 3-(3-Fluorophenyl)-N^7,N^7-dimethylquinoline-2,7-diamine], the IC50 on hERG potassium channel was 1.59 ± 0.39 µM.
Turning to `COc1ccccc1-c1cc2ccc(N(C)C)cc2nc1N` [1r, 3-(2-Methoxyphenyl)-N^7,N^7-dimethylquinoline-2,7-diamine], the fold induction at 0.5 µM in experiment [1] was 1.7.
On to `Nc1nc2cc(Cl)ccc2cc1-c1ccccc1F` [compound 17, 7-Chloro-3-(2-fluorophenyl)quinolin-2-amine], for which the “Binding to vimentin rod domain (in words)” value in experiment [2] (arylquin at 1 μM) was “did not bind the vimentin rod domain to a measurable extent; also recorded: fluorescence signal did not change in the titration”. Moreover, in experiment [1], the “Par-4 secretion activity (in words)” value is “did not induce Par-4 secretion”.
For `Nc1nc2cccc(F)c2cc1-c1ccccc1F` [compound 13, 5-Fluoro-3-(2-fluorophenyl)quinolin-2-amine], the “Par-4 secretion activity (in words)” value in experiment [1] is reported as “equipotent to 1a”.
`CN(C)c1ccc2cc(-c3ccccc3F)c(=O)[nH]c2c1` [compound 2, 7-(N,N-Dimethylamino)-3-(2-fluorophenyl)quinolin-2(1H)-one] yielded an IC50 at hERG potassium channel of more than 100 µM. For the same molecule, the fold induction at 0.5 µM in experiment [1] worked out at 1.1.
With `CN(C)c1ccc2cc(-c3c(F)cccc3Cl)c(N)nc2c1` [1n, 3-(2-Chloro-6-fluorophenyl)-N^7,N^7-dimethylquinoline-2,7-diamine], in experiment [1], the fold induction at 0.5 µM is 2.4.
The same measure, in the same setting: under `CN(C)c1ccc2cc(-c3c(Cl)cccc3Cl)c(N)nc2c1` [1o, 3-(2,6-Dichlorophenyl)-N^7,N^7-dimethylquinoline-2,7-diamine] stands 2.4.
`CN1CCN(c2nc3cc(N(C)C)ccc3cc2-c2ccccc2F)CC1` [compound 11, 3-(2-Fluorophenyl)-N,N-dimethyl-2-(4-methylpiperazin-1-yl)quinolin-7-amine]: in experiment [1], the “Par-4 secretion activity (in words)” value is “high levels of Par-4 secretion”.
In the case of `CN(C)c1ccc2cc3c(nc2c1)[nH]c(=O)c1ccccc13` [compound 6, 9-(N,N-Dimethylamino)dibenzo[b,f][1,8]naphthyridin-5(6H)-one], the “Par-4 secretion activity (in words)” value in experiment [1] is “inactive”.
Turning to `Nc1nc2ccccc2cc1-c1ccccc1F` [compound 12, 3-(2-Fluorophenyl)quinolin-2-amine], at hERG potassium channel, the 50% inhibitory concentration (IC50) was determined as 14.6 ± 5.82 µM. Further, in experiment [1], the “Par-4 secretion activity (in words)” value is listed as “high levels of Par-4 secretion” and the fold induction at 0.5 µM was found to be 2.8.
As for `Nc1nc2ccc(Cl)cc2cc1-c1ccccc1F` [compound 16, 6-Chloro-3-(2-fluorophenyl)quinolin-2-amine], the “Par-4 secretion activity (in words)” value in experiment [1] is on record as “equipotent to 1a”.
For the molecule `CN(C)c1ccc2cc(-c3ccc(F)cc3)c(N)nc2c1` [1f, 3-(4-Fluorophenyl)-N^7,N^7-dimethylquinoline-2,7-diamine], the IC50 at hERG potassium channel was 30.2 ± 10.3 µM.
`CN(C)c1ccc2cc(-c3ccccc3F)c(=S)[nH]c2c1` [compound 7, 7-(N,N-Dimethylamino)-3-(2-fluorophenyl)quinoline-2(1H)-thione]: at hERG potassium channel, the IC50 is more than 100 µM. In addition, the fold induction at 0.5 µM in experiment [1] came out at 1.7.
`CN(C)c1ccc2cc(-c3ccccc3F)c(N)nc2c1` [1a, 3-(2-Fluorophenyl)-N^7,N^7-dimethylquinoline-2,7-diamine]: the Stoichiometry at saturation in experiment [2] is 3-4 molecules per monomer of the rod domain.
As to `CN(C)c1ccc2cc3c(nc(N)c4ccccc43)nc2c1` [compound 5, N^9,N^9-Dimethyldibenzo[b,f][1,8]naphthyridine-5,9-diamine], in experiment [1], the “Par-4 secretion activity (in words)” value was “inactive”.
